From ChEMBL document CHEMBL1255219, “Discovery of a β-d-2'-deoxy-2'-α-fluoro-2'-β-C-methyluridine nucleotide prodrug (PSI-7977) for the treatment of hepatitis C virus” (J Med Chem, 2010)

Experiments:
Hepatitis C virus [1] = assay: Antiviral activity against HCV infected in human clone A cells; assay type: functional, Hepacivirus hominis
Summary of the method: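 Clone A replicon cells seeded at 1500 cells/well. Compounds serially diluted in G418-free culture medium and added, then incubated 4 days at 37 °C in 5% CO2. HCV RNA quantified by real-time RT-PCR as ΔCt relative to the mean no-drug control.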

Rattus norvegicus [2] = assay: AUC (0 to infinity) in rat liver assessed as 2'-F-2'-C-Methyluridine-5''-TP level at 50 mg/kg, po; assay type: ADME, organism-based; set-up: time infinity, dose 50 mg/kg, route oral; conditions: in vivo
Summary of the method: (§1)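 Rats given a single oral gavage dose of 50 mg/kg in 0.5% carboxymethylcellulose sodium, 5 mL/kg. Livers taken at 0.5, 1, 2, 4, 6 and 12 h after CO2 sacrifice and ice-cold saline perfusion, then snap-frozen. Homogenized in 3 volumes of cold 70% methanol with 20 mM EDTA/EGTA. Triphosphate measured by LC/MS/MS (ESI, MRM negative mode), noncompartmental analysis.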

Rattus norvegicus [3] = assay: AUC (0 to t) in rat liver assessed as 2'-F-2'-C-Methyluridine-5''-TP level at 50 mg/kg, po; assay type: ADME, organism-based; set-up: dose 50 mg/kg, route oral; conditions: in vivo; summary of the method: as §1
Rattus norvegicus [4] = assay: Cmax in rat liver assessed as 2'-F-2'-C-Methyluridine-5''-TP level at 50 mg/kg, po; assay type: ADME, organism-based; set-up: dose 50 mg/kg, route oral; conditions: in vivo; summary of the method: as §1
Rattus norvegicus [5] = assay: Tmax in rat liver assessed as 2'-F-2'-C-Methyluridine-5''-TP level at 50 mg/kg, po; assay type: ADME, organism-based; set-up: dose 50 mg/kg, route oral; conditions: in vivo; summary of the method: as §1
[6] = Half life in human liver S9 fraction at 100 uM; assay type: ADME, subcellular
Summary of the method: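 Compound at 100 μM in 50 mM K2HPO4 pH 7.4 with 5 mM MgCl2. Started with 4 mg/mL human liver S9 at 37 °C. Samples at 0–24 h quenched with acetonitrile. Parent remaining measured by LC/MS/MS peak area relative to 0 h, and half-life calculated.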

[7] = Half life in simulated intestinal fluid of pH 7.5 at 50 ug/mL; assay type: physicochemical
Summary of the method: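 Compound at 50 μg/mL in simulated gastric fluid (pH 1.2) or simulated intestinal fluid (pH 7.5), 37 °C, 20 h. Injected by reverse-phase HPLC every 2 h, peak area at 260 nm.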

[8] = Half life in simulated gastric fluid at pH 1.2 at 50 ug/mL; assay type: physicochemical
Summary of the method: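 Compound at 50 μg/mL in simulated gastric fluid (pH 1.2) or simulated intestinal fluid (pH 7.5), 37 °C, 20 h. Injected by reverse-phase HPLC every 2 h, peak area at 260 nm. Percent parent remaining relative to 0 h, giving half-life.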

Hepatitis C virus [9] = assay: Antiviral activity against HCV infected in human clone A cells assessed as inhibition of cellular rRNA replication at 50 uM; assay type: functional, Hepacivirus hominis
Homo sapiens = organism: Homo sapiens; assay: Half life in human plasma at 100 uM

EC90 (Hepatitis C virus [1]; Hepatitis C virus) [µM]	SMILES	inhibition at 50 µM (Hepatitis C virus [9]) [%]	also measured
15.6	COC(=O)[C@H](Cc1c[nH]c2ccccc12)NP(=O)(OC[C@H]1O[C@@H](n2ccc(=O)[nH]c2=O)[C@](C)(F)[C@@H]1O)Oc1ccccc1 (stereo partly drawn)	68.4	–
0.06	CCC(C)OC(=O)[C@H](C)NP(=O)(OC[C@H]1O[C@@H](n2ccc(=O)[nH]c2=O)[C@](C)(F)[C@@H]1O)Oc1ccccc1 (stereo partly drawn)	93.8	–
> 50	CCCCCOC(=O)[C@H](C)NP(=O)(OC[C@H]1O[C@@H](n2ccc(=O)[nH]c2=O)[C@](C)(F)[C@@H]1O)Oc1ccccc1 (stereo partly drawn)	92	–
1.72	C[C@H](NP(=O)(OC[C@H]1O[C@@H](n2ccc(=O)[nH]c2=O)[C@](C)(F)[C@@H]1O)Oc1ccccc1)C(=O)OCCF (stereo partly drawn)	43.8	–
6.8	C[C@H](NP(=O)(OC[C@H]1O[C@@H](n2ccc(=O)[nH]c2=O)[C@](C)(F)[C@@H]1O)Oc1ccccc1)C(=O)OCC(F)F (stereo partly drawn)	38.3	–
18.5	C[C@H](NP(=O)(OC[C@H]1O[C@@H](n2ccc(=O)[nH]c2=O)[C@](C)(F)[C@@H]1O)Oc1ccccc1)C(=O)Oc1ccccc1 (stereo partly drawn)	0	–
0.13	C[C@H](NP(=O)(OC[C@H]1O[C@@H](n2ccc(=O)[nH]c2=O)[C@](C)(F)[C@@H]1O)Oc1ccccc1)C(=O)OCc1ccccc1 (stereo partly drawn)	74.3	–
0.24	C[C@H](NP(=O)(OC[C@H]1O[C@@H](n2ccc(=O)[nH]c2=O)[C@](C)(F)[C@@H]1O)Oc1ccccc1)C(=O)OCc1ccc(F)cc1 (stereo partly drawn)	0	–
0.69	COC(=O)[C@H](C)NP(=O)(OC[C@H]1O[C@@H](n2ccc(=O)[nH]c2=O)[C@](C)(F)[C@@H]1O)Oc1ccc(F)cc1 (stereo partly drawn)	16.8	–
0.58	COC(=O)[C@H](C)NP(=O)(OC[C@H]1O[C@@H](n2ccc(=O)[nH]c2=O)[C@](C)(F)[C@@H]1O)Oc1ccc(Cl)cc1 (stereo partly drawn)	62.8	–
2.11	COC(=O)[C@H](C)NP(=O)(OC[C@H]1O[C@@H](n2ccc(=O)[nH]c2=O)[C@](C)(F)[C@@H]1O)Oc1ccc(Br)cc1 (stereo partly drawn)	30.8	–
0.45	COC(=O)[C@H](C)NP(=O)(OC[C@H]1O[C@@H](n2ccc(=O)[nH]c2=O)[C@](C)(F)[C@@H]1O)Oc1ccc(Cl)c(Cl)c1 (stereo partly drawn)	63.7	–
0.69	COC(=O)[C@H](C)NP(=O)(OC[C@H]1O[C@@H](n2ccc(=O)[nH]c2=O)[C@](C)(F)[C@@H]1O)Oc1ccc(Cl)cc1Cl (stereo partly drawn)	10.9	–
0.09	COC(=O)[C@H](C)NP(=O)(OC[C@H]1O[C@@H](n2ccc(=O)[nH]c2=O)[C@](C)(F)[C@@H]1O)Oc1cccc2ccccc12 (stereo partly drawn)	95.4	–
> 50	CCOP(=O)(N[C@@H](C)C(=O)OC)OC[C@H]1O[C@@H](n2ccc(=O)[nH]c2=O)[C@](C)(F)[C@@H]1O (stereo partly drawn)	16.8	–
22.1	COC(=O)CNP(=O)(OC[C@H]1O[C@@H](n2ccc(=O)[nH]c2=O)[C@](C)(F)[C@@H]1O)Oc1ccccc1 (stereo partly drawn)	0	–

EC90 (Hepatitis C virus [1]; Hepatitis C virus) [µM]	SMILES	inhibition at 50 µM (Hepatitis C virus [9]) [%]	also measured
1.61	CC[C@H](NP(=O)(OC[C@H]1O[C@@H](n2ccc(=O)[nH]c2=O)[C@](C)(F)[C@@H]1O)Oc1ccccc1)C(=O)OC (stereo partly drawn)	0	–
> 50	COC(=O)[C@@H](NP(=O)(OC[C@H]1O[C@@H](n2ccc(=O)[nH]c2=O)[C@](C)(F)[C@@H]1O)Oc1ccccc1)C(C)C (stereo partly drawn)	0	–
5.4	COC(=O)[C@H](CC(C)C)NP(=O)(OC[C@H]1O[C@@H](n2ccc(=O)[nH]c2=O)[C@](C)(F)[C@@H]1O)Oc1ccccc1 (stereo partly drawn)	0	–
60.1	COC(=O)[C@H](CCSC)NP(=O)(OC[C@H]1O[C@@H](n2ccc(=O)[nH]c2=O)[C@](C)(F)[C@@H]1O)Oc1ccccc1 (stereo partly drawn)	24.1	–
57.6	COC(=O)[C@H](Cc1ccccc1)NP(=O)(OC[C@H]1O[C@@H](n2ccc(=O)[nH]c2=O)[C@](C)(F)[C@@H]1O)Oc1ccccc1 (stereo partly drawn)	20.6	–
2.2	COC(=O)C(C)(C)NP(=O)(OC[C@H]1O[C@@H](n2ccc(=O)[nH]c2=O)[C@](C)(F)[C@@H]1O)Oc1ccc(F)cc1 (stereo partly drawn)	0	–
> 50	COC(=O)C1(NP(=O)(OC[C@H]2O[C@@H](n3ccc(=O)[nH]c3=O)[C@](C)(F)[C@@H]2O)Oc2ccc(F)cc2)CC1 (stereo partly drawn)	0	–
0.98	CCOC(=O)[C@H](C)NP(=O)(OC[C@H]1O[C@@H](n2ccc(=O)[nH]c2=O)[C@](C)(F)[C@@H]1O)Oc1ccccc1 (stereo partly drawn)	36.9	–
0.09	CCCCOC(=O)[C@H](C)NP(=O)(OC[C@H]1O[C@@H](n2ccc(=O)[nH]c2=O)[C@](C)(F)[C@@H]1O)Oc1ccccc1 (stereo partly drawn)	79.6	–
0.39	CCOC(=O)[C@H](C)NP(=O)(OC[C@H]1O[C@@H](n2ccc(=O)[nH]c2=O)[C@](C)(F)[C@@H]1O)Oc1ccc(Cl)cc1 (stereo partly drawn)	0	–
0.36	CCOC(=O)[C@H](C)NP(=O)(OC[C@H]1O[C@@H](n2ccc(=O)[nH]c2=O)[C@](C)(F)[C@@H]1O)Oc1ccc(Br)cc1 (stereo partly drawn)	80.5	–
0.57	CC(C)OC(=O)[C@H](C)NP(=O)(OC[C@H]1O[C@@H](n2ccc(=O)[nH]c2=O)[C@](C)(F)[C@@H]1O)Oc1ccc(Br)cc1 (stereo partly drawn)	0	–
0.054	C[C@H](NP(=O)(OC[C@H]1O[C@@H](n2ccc(=O)[nH]c2=O)[C@](C)(F)[C@@H]1O)Oc1ccc(Cl)cc1)C(=O)OC1CCCCC1 (stereo partly drawn)	66.9	–
0.039	C[C@H](NP(=O)(OC[C@H]1O[C@@H](n2ccc(=O)[nH]c2=O)[C@](C)(F)[C@@H]1O)Oc1ccc(Br)cc1)C(=O)OC1CCCCC1 (stereo partly drawn)	91.5	–
–	CC(C)OC(=O)C(C)N[P@](=O)(OC[C@H]1O[C@@H](n2ccc(=O)[nH]c2=O)[C@](C)(F)[C@@H]1O)Oc1ccccc1 (single isomer, unassigned) [SOFOSBUVIR]	–	EC90 (Hepatitis C virus [1]): > 50 µM
3.9	CC(C)C(=O)OC[C@H]1O[C@@H](n2ccc(N)nc2=O)[C@](C)(F)[C@@H]1OC(=O)C(C)C [MERICITABINE]	0	–

SMILES	EC90 (Hepatitis C virus [1]; Hepatitis C virus) [µM]	inhibition at 50 µM (Hepatitis C virus [9]) [%]	also measured
CC(C)OC(=O)[C@H](C)NP(=O)(OC[C@H]1O[C@@H](n2ccc(=O)[nH]c2=O)[C@](C)(F)[C@@H]1O)Oc1ccc(Cl)cc1 (stereo partly drawn)	0.42	0	AUC (Rattus norvegicus [2]): 8468 ng·h/g; AUC (Rattus norvegicus [3]): 5143 ng·h/g; Cmax (Rattus norvegicus [4]): 339 ng/g; Tmax (Rattus norvegicus [5]): 1 h; half-life at 100 µM [6]: 0.35 h; half-life at 50 ug/mL [7]: > 20 h; half-life at 50 ug/mL [8]: > 20 h; half-life at 100 µM (Homo sapiens): > 24 h
C[C@H](NP(=O)(OC[C@H]1O[C@@H](n2ccc(=O)[nH]c2=O)[C@](C)(F)[C@@H]1O)Oc1ccccc1)C(=O)OC1CCCCC1 (stereo partly drawn)	0.25	61	AUC (Rattus norvegicus [2]): 8831 ng·h/g; AUC (Rattus norvegicus [3]): 6487 ng·h/g; Cmax (Rattus norvegicus [4]): 557 ng/g; Tmax (Rattus norvegicus [5]): 2 h; half-life at 100 µM [6]: 1.4 h; half-life at 50 ug/mL [7]: > 20 h; half-life at 50 ug/mL [8]: 17 h; half-life at 100 µM (Homo sapiens): > 24 h
CCOC(=O)[C@H](C)NP(=O)(OC[C@H]1O[C@@H](n2ccc(=O)[nH]c2=O)[C@](C)(F)[C@@H]1O)Oc1ccc(F)cc1 (stereo partly drawn)	0.76	55.3	AUC (Rattus norvegicus [2]): 5423 ng·h/g; AUC (Rattus norvegicus [3]): 4191 ng·h/g; Cmax (Rattus norvegicus [4]): 291 ng/g; Tmax (Rattus norvegicus [5]): 4 h; half-life at 100 µM [6]: 0.23 h; half-life at 50 ug/mL [7]: > 20 h; half-life at 50 ug/mL [8]: 17 h; half-life at 100 µM (Homo sapiens): > 8 h
CC(C)OC(=O)[C@H](C)NP(=O)(OC[C@H]1O[C@@H](n2ccc(=O)[nH]c2=O)[C@](C)(F)[C@@H]1O)Oc1ccc(F)cc1 (stereo partly drawn)	0.77	0	AUC (Rattus norvegicus [2]): 7375 ng·h/g; AUC (Rattus norvegicus [3]): 6140 ng·h/g; Cmax (Rattus norvegicus [4]): 519 ng/g; Tmax (Rattus norvegicus [5]): 6 h; half-life at 100 µM [6]: 0.42 h; half-life at 50 ug/mL [7]: > 20 h; half-life at 50 ug/mL [8]: > 20 h; half-life at 100 µM (Homo sapiens): > 24 h
